Measurements published in article PMC4714695 (Cancer Science, 2015).
Entries after “also recorded” stand apart in the source; their conditions may differ.

How the values were obtained:
Plasma pharmacokinetics = assay type: in vivo, human
PLK1 = conditions: cited from earlier work
[1] = system: Japanese patients with acute myeloid leukemia; assay: Phase I 3 + 3 dose escalation: dose-limiting toxicities and MTD; assay type: in vivo, human
Summary of the method: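 Open-label 3 + 3 escalation at 350, 400 and 450 mg (highest planned level), by 2-h IV infusion on days 1 and 15 of 28-day cycles; patients hospitalized in cycle 1. DLT: treatment-related CTCAE grade ≥3 non-hematologic AE in cycle 1. Exceptions: untreated nausea/vomiting, treatable grade 3 diarrhea, grade 3 febrile neutropenia or infection, lab abnormalities resolving within 5 days, grade 3 tumor lysis syndrome.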

[2] = human, plasma, intravenous, 350 mg
[3] = human, plasma, intravenous, 400 mg
[4] = human, plasma, intravenous, 450 mg
[5] = 450 mg, day 29 (cycle 2, day 1)

SMILES: CC[C@@H]1C(=O)N(C)c2cnc(Nc3ccc(C(=O)N[C@H]4CC[C@H](N5CCN(CC6CC6)CC5)CC4)cc3OC)nc2N1C(C)C [Volasertib]
- Mean plasma concentration relative to maximum plasma concentration (Plasma pharmacokinetics; 24 h after administration): < 10%
- Dose dependence of exposure (Plasma pharmacokinetics; dose range 350–450 mg): increased dose‐proportionally
- Vd (Plasma pharmacokinetics; human, plasma, intravenous): 3540 to 4720 L
- clearance (Plasma pharmacokinetics; human, plasma, intravenous): 606 to 669 mL/min
- half-life (Plasma pharmacokinetics; human, plasma, intravenous): 108 to 130 h
- AUC(0-inf) (Plasma pharmacokinetics; [2]): 8720 ng·h/mL
- AUC(0-t) (Plasma pharmacokinetics; [2]): 7810 ng·h/mL
- Cmax (Plasma pharmacokinetics; [2]): 756 ng/mL
- Tmax (Plasma pharmacokinetics; [2]): 1.97 h
- clearance (Plasma pharmacokinetics; [2]): 669 mL/min
- half-life (Plasma pharmacokinetics; [2]): 117 h
- AUC(0-inf) (Plasma pharmacokinetics; [3]): 10400 ng·h/mL
- AUC(0-t) (Plasma pharmacokinetics; [3]): 9340 ng·h/mL
- Cmax (Plasma pharmacokinetics; [3]): 762 ng/mL
- Tmax (Plasma pharmacokinetics; [3]): 1.05 h
- clearance (Plasma pharmacokinetics; [3]): 643 mL/min
- half-life (Plasma pharmacokinetics; [3]): 130 h
- AUC(0-inf) (Plasma pharmacokinetics; [4]): 12400 ng·h/mL
- AUC(0-t) (Plasma pharmacokinetics; [4]): 11400 ng·h/mL
- Cmax (Plasma pharmacokinetics; [4]): 1060 ng/mL
- Tmax (Plasma pharmacokinetics; [4]): 1.53 h
- clearance (Plasma pharmacokinetics; [4]): 606 mL/min
- half-life (Plasma pharmacokinetics; [4]): 108 h
- AUC0–∞,norm (dose normalized), gMean (gCV%) (Plasma pharmacokinetics; plasma, after first infusion of volasertib 350 mg (n = 7)): 24.9 (27.8) ng·h/mL/mg
- AUC0–∞,norm (dose normalized), gMean (gCV%) (Plasma pharmacokinetics; plasma, after first infusion of volasertib 400 mg (n = 4)): 25.9 (54.7) ng·h/mL/mg
- AUC0–∞,norm (dose normalized), gMean (gCV%) (Plasma pharmacokinetics; plasma, after first infusion of volasertib 450 mg (n = 8)): 27.5 (22.8) ng·h/mL/mg
- Inhibition of PLK1 (PLK1): selectively inhibit
- DLT in cycle 1 ([1]; 350 mg cohort): No DLT were reported
- DLT in cycle 1 ([1]; 400 mg cohort): No DLT were reported
- Patients with DLT in cycle 1 ([1]; 450 mg cohort 3, 6 evaluable patients): 1
- DLT observed (type) ([1]; 450 mg cohort 3, cycle 1): grade 4 abnormal liver function test; also recorded: reversible grade 4 liver function test abnormality
- Day on which the patient was considered recovered from the DLT ([1]; 450 mg, reduced to 400 mg in cycle 2): 38 days
- Total bilirubin in the patient with DLT ([1]; 450 mg, day 9 of cycle 1, reference 0.3–1.2 mg/dL): 1.1 mg/dL
- ALT in the patient with DLT ([1]; 450 mg, day 9 of cycle 1, reference 6–30 IU/L): 116 IU/L
- AST in the patient with DLT ([1]; 450 mg, day 9 of cycle 1, reference 13–33 IU/L): 131 IU/L
- ALT in the patient with DLT ([1]; 450 mg, day 11 of cycle 1): 711 IU/L
- AST in the patient with DLT ([1]; 450 mg, day 11 of cycle 1): 764 IU/L
- Total bilirubin in the patient with DLT ([1]; 450 mg, day 11 of cycle 1): 2.6 mg/dL
- ALT in the patient with DLT ([1]; 450 mg, day 16): 450 IU/L
- AST in the patient with DLT ([1]; 450 mg, day 16): 156 IU/L
- Total bilirubin in the patient with DLT ([1]; 450 mg, day 16): 3.8 mg/dL
- ALT in the patient with DLT [1, 5]: 38 IU/L
- AST in the patient with DLT [1, 5]: 15 IU/L
- Total bilirubin in the patient with DLT [1, 5]: 1.0 mg/dL
- Maximum tolerated dose (MTD) ([1]; intravenous 2-h infusion on days 1 and 15 of 28-day cycles): 450 mg
